Legend:
U-251 = assay: Cytotoxicity against human U251 cells assessed as cell growth at 1 uM after 48 hrs by sulforhodamine B assay; type: functional; settings: U-251, 48 h, read-out: Activity
SN12C [1] = assay: Cytotoxicity against human SN12C cells assessed as cell growth at 0.01 uM after 48 hrs by sulforhodamine B assay; type: functional; settings: read-out: Activity
DU-145 = assay: Cytotoxicity against human DU145 cells assessed as cell growth at 10 uM after 48 hrs by sulforhodamine B assay; type: functional; settings: DU-145, 48 h, read-out: Activity
SN12C [2] = assay: Cytotoxicity against human SN12C cells assessed as cell growth at 0.001 uM after 48 hrs by sulforhodamine B assay; type: functional; settings: read-out: Activity
M14 = assay: Cytotoxicity against human M14 cells assessed as cell growth at 100 nM after 48 hrs by sulforhodamine B assay; type: functional; settings: M14, 48 h, read-out: Activity
UO-31 [3] = assay: Growth inhibition of human UO31 cells after 48 hrs by sulforhodamine B assay; type: functional, cell-based; settings: UO-31, 48 h
How it was run: (§1)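 Cells grown in RPMI 1640 with 5% FBS and 2 mM L-glutamine, seeded at 5,000–40,000 cells/well according to doubling time. After 24 h, time-zero plates are TCA-fixed. Five concentrations (10-fold or ½log dilutions, DMSO stocks) are applied for 48 h at 37 °C, 5% CO₂. Cells are TCA-fixed, SRB-stained and read at 515 nm. IC₅₀ is taken from [(Ti−Tz)/(C−Tz)]×100 = 50.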

MDA-MB-231 [4] = assay: Growth inhibition of human MDA-MB-231 cells after 48 hrs by sulforhodamine B assay; type: functional, cell-based; settings: MDA-MB-231, 48 h; how it was run: as §1
MDA-MB-435 = assay: Cytotoxicity against human MDA-MB-435 cells assessed as cell growth at 0.01 uM after 48 hrs by sulforhodamine B assay; type: functional; settings: MDA-MB-435, 48 h, read-out: Activity
SK-MEL-5 = assay: Cytotoxicity against human SK-MEL-5 cells assessed as cell growth at 10 uM after 48 hrs by sulforhodamine B assay; type: functional; settings: SK-MEL-5, 48 h, read-out: Activity
MDA-MB-231 [5] = assay: Cytotoxicity against human MDA-MB-231 cells assessed as cell growth at 0.001 uM after 48 hrs by sulforhodamine B assay; type: functional; settings: MDA-MB-231, 48 h, read-out: Activity
IGROV-1 = assay: Cytotoxicity against human IGROV1 cells assessed as cell growth at 100 nM after 48 hrs by sulforhodamine B assay; type: functional; settings: IGROV-1, 48 h, read-out: Activity
OVCAR-5 [6] = assay: Cytotoxicity against human OVCAR5 cells assessed as cell growth at 0.01 uM after 48 hrs by sulforhodamine B assay; type: functional; settings: OVCAR-5, 48 h, read-out: Activity
NCI-H23 = assay: Cytotoxicity against human NCI-H23 cells assessed as cell growth at 0.001 uM after 48 hrs by sulforhodamine B assay; type: functional; settings: NCI-H23, 48 h, read-out: Activity
HOP-62 [7] = assay: Growth inhibition of human HOP62 cells after 48 hrs by sulforhodamine B assay; type: functional, cell-based; settings: HOP-62, 48 h; how it was run: as §1
SW-620 = assay: Growth inhibition of human SW620 cells after 48 hrs by sulforhodamine B assay; type: functional, cell-based; settings: SW-620, 48 h; how it was run: as §1
SF-295 = assay: Cytotoxicity against human SF295 cells assessed as cell growth at 0.01 uM after 48 hrs by sulforhodamine B assay; type: functional; settings: SF-295, 48 h, read-out: Activity
SNB-75 = assay: Cytotoxicity against human SNB75 cells assessed as cell growth at 100 nM after 48 hrs by sulforhodamine B assay; type: functional; settings: SNB-75, 48 h, read-out: Activity
SF-539 [8] = assay: Growth inhibition of human SF539 cells after 48 hrs by sulforhodamine B assay; type: functional, cell-based; settings: Homo sapiens, SF-539, 48 h; how it was run: as §1
UACC-257 [9] = assay: Cytotoxicity against human UACC257 cells assessed as cell growth at 100 nM after 48 hrs by sulforhodamine B assay; type: functional; settings: UACC-257, 48 h, read-out: Activity
SF-539 [10] = assay: Cytotoxicity against human SF539 cells assessed as cell growth at 100 nM after 48 hrs by sulforhodamine B assay; type: functional; settings: SF-539, 48 h, read-out: Activity
EKVX = assay: Cytotoxicity against human EKVX cells assessed as cell growth at 0.01 uM after 48 hrs by sulforhodamine B assay; type: functional; settings: read-out: Activity
SK-MEL-2 = assay: Growth inhibition of human SK-MEL-2 cells after 48 hrs by sulforhodamine B assay; type: functional, cell-based; settings: SK-MEL-2, 48 h; how it was run: as §1
UACC-257 [11] = assay: Cytotoxicity against human UACC257 cells assessed as cell growth at 10 uM after 48 hrs by sulforhodamine B assay; type: functional; settings: UACC-257, 48 h, read-out: Activity
KM12 = assay: Cytotoxicity against human KM12 cells assessed as cell growth at 100 nM after 48 hrs by sulforhodamine B assay; type: functional; settings: KM12, 48 h, read-out: Activity
OVCAR-5 [12] = assay: Cytotoxicity against human OVCAR5 cells assessed as cell growth at 10 uM after 48 hrs by sulforhodamine B assay; type: functional; settings: OVCAR-5, 48 h, read-out: Activity
UO-31 [13] = assay: Cytotoxicity against human UO31 cells assessed as cell growth at 0.001 uM after 48 hrs by sulforhodamine B assay; type: functional; settings: UO-31, 48 h, read-out: Activity
SF-268 = assay: Cytotoxicity against human SF268 cells assessed as cell growth at 0.001 uM after 48 hrs by sulforhodamine B assay; type: functional; settings: SF-268, 48 h, read-out: Activity
BT-549 = assay: Cytotoxicity against human BT549 cells assessed as cell growth at 0.01 uM after 48 hrs by sulforhodamine B assay; type: functional; settings: BT-549, 48 h, read-out: Activity
How it was run: (§2)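 Cells grown in RPMI 1640 with 5% FBS and 2 mM L-glutamine, seeded at 5,000–40,000 cells/well by doubling time. Time-zero plates TCA-fixed after 24 h. Five concentrations (10-fold or half-log dilutions from DMSO stock) added; 48 h at 37 °C, 5% CO2. Cold TCA fixation (final 10%, 60 min, 4 °C), 0.4% SRB stain, dye solubilized in 10 mM trizma base, A515.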

HOP-62 [14] = assay: Cytotoxicity against human HOP62 cells assessed as cell growth at 0.01 uM after 48 hrs by sulforhodamine B assay; type: functional; settings: HOP-62, 48 h, read-out: Activity
SF-539 [15] = assay: Cytotoxicity against human SF539 cells assessed as cell growth at 10 uM after 48 hrs by sulforhodamine B assay; type: functional; settings: SF-539, 48 h, read-out: Activity
786-0 = assay: Cytotoxicity against human 786-0 cells assessed as cell growth at 10 uM after 48 hrs by sulforhodamine B assay; type: functional; settings: 786-0, 48 h, read-out: Activity; how it was run: as §2
[16] = read-out: LC50 (the source's name)

CC(=O)Nc1cccc(-c2ccc(-c3ccnc(NC(=O)Nc4cc(C(F)(F)F)cc(C(F)(F)F)c4)n3)cn2)c1.Cl
growth at 1 µM (U-251): -32%
growth at 0.01 µM (SN12C [1]): 96%
growth at 10 µM (DU-145): -93%
growth at 0.001 µM (SN12C [2]): 94%
growth at 0.1 µM (M14): 92%
GI50 (UO-31 [3]): 5.51 µM
IC50 (UO-31 [3]): 5.51 µM
TGI (UO-31 [3]): 23.2 µM
CC50 (UO-31 [3]; [16]): 61.7 µM
GI50 (MDA-MB-231 [4]): 3.72 µM
IC50 (MDA-MB-231 [4]): 3.72 µM
LC50 (MDA-MB-231 [4]): 62 µM
TGI (MDA-MB-231 [4]): 19.7 µM
growth at 0.01 µM (MDA-MB-435): 97%
growth at 10 µM (SK-MEL-5): 100%
growth at 0.001 µM (MDA-MB-231 [5]): 102%
growth at 0.1 µM (IGROV-1): 89%
growth at 0.01 µM (OVCAR-5 [6]): 82%
growth at 0.001 µM (NCI-H23): 91%
GI50 (HOP-62 [7]): 4.88 µM
IC50 (HOP-62 [7]): 4.88 µM
TGI (HOP-62 [7]): 26.8 µM
CC50 (HOP-62 [7]; [16]): > 100 µM
GI50 (SW-620): 2.3 µM
IC50 (SW-620): 2.3 µM
TGI (SW-620): 5.59 µM
CC50 (SW-620; [16]): > 100 µM
growth at 0.01 µM (SF-295): 94%
growth at 0.1 µM (SNB-75): 67%
GI50 (SF-539 [8]): 5.48 µM
TGI (SF-539 [8]): 18.9 µM
IC50 (SF-539 [8]; read-out: IC50): 5.48 µM
CC50 (SF-539 [8]; [16]): 44.3 µM
growth at 0.1 µM (UACC-257 [9]): 78%
growth at 0.1 µM (SF-539 [10]): 86%
growth at 0.01 µM (EKVX): 79%
GI50 (SK-MEL-2): 5.65 µM
IC50 (SK-MEL-2): 5.65 µM
TGI (SK-MEL-2): 19.8 µM
CC50 (SK-MEL-2; [16]): 52.4 µM
growth at 10 µM (UACC-257 [11]): -89%
growth at 0.1 µM (KM12): 92%
growth at 10 µM (OVCAR-5 [12]): -96%
growth at 0.001 µM (UO-31 [13]): 90%
growth at 0.001 µM (SF-268): 95%
growth at 0.01 µM (BT-549): 91%
growth at 0.01 µM (HOP-62 [14]): 92%
growth at 10 µM (SF-539 [15]): -98%
growth at 10 µM (786-0): 100%

Reference: ChEMBL document CHEMBL1165943, “Design and synthesis of new anticancer pyrimidines with multiple-kinase inhibitory effect” (Bioorg Med Chem, 2010)
